Assay outcomes deposited in PubChem by several laboratories.
PLK1 PBD inh – Plk1 (human) PBD binding inhibition. P53350. Plk1 PBD phosphopeptide binding, fluorescence polarization. inhibition, %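 (tested at about 20 µM)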. hit rate 0.13% among 97,000. AID 693; in the data active = inhibition above about 34%, passing the limit was not always enough
PLK1 inh – inhibitors of human PLK1 kinase. recombinant PLK1 kinase, TR-FRET peptide phosphorylation. inhibition, % at 10 µM. hit rate 0.53% among 97,000. AID 619;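 active = inhibition of 50% or more in the single-concentration screen; inactive = inhibition below 50%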;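 also: 0% = DMSO max control and 100% = H-89 dihydrochloride min control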
E-sel TNF inh – blocks E-selectin expression induced by TNF alpha; AID 1246; inhibition, % at 2 µM; hit rate 0.71% among 120,000; HUVEC TNFa-induced E-selectin immunofluorescence, high content;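 active = inhibition above the batch mean plus 3 SD, and confirmed as a hit on visual image review, cut at about 43% in these data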;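 also: 0% = TNF-stimulated DMSO wells and 100% = unstimulated control wells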
FAK inh – inhibitors of human focal adhesion kinase | Q05397 | biochemical FAK kinase activity assay | inhibition, %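 (tested at 7 µM)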 | hit rate 0.84% among 97,000 | AID 727; in the data active = inhibition above about 19%;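 also: 0% = DMSO and 100% = reference compound high control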
F-actin modifier – alters cytoskeleton assembly in HUVEC cells; AID 836; inhibition, % at 2 µM; hit rate 0.18% among 91,000; HUVEC TNFa F-actin phalloidin imaging, high content;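 active = inhibition above the batch mean plus 3 SD and confirmed as a hit by visual image inspection, cut at about 30% in these data, passing the limit was not always enough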
Rev-RRE block – disrupts HIV-1 Rev binding to RRE RNA; Rev peptide-RRE RNA binding, FRET; hit rate 0.79% among 97,000; inhibition, % at 8 µM; P05866; AID 704;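 active = inhibition above the screen-wide mean plus 3 SD, cut at about 35% in these data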;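 also: 0% = median DMSO wells and 100% = median Neomycin B control wells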
Target sequence (P05866 whole entry, looked up): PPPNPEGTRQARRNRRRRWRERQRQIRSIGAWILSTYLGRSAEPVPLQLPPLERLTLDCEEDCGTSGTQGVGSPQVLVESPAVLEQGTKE
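System: Cy5-labelled duplex RRE RNA binding fluorescein-labelled HIV Rev peptide; Signal: fluorescein-to-Cy5 FRET, 480 nm excitation; Also added: labelled Rev peptide; Compound: one concentration, 8 µM nominal; Buffer or medium: HEPES pH 7.5 salt buffer with EDTA; Read-out: % inhibition of FRET ratio versus controls; Schedule: 5 min preincubation and 15 min binding, 25 °C.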
* hit, by the source's call; . = no result shown; [ ] = dose if it differs, or a comment. A selection: hits, their analogues and other compounds. The true share with any hit is near 2.2%.

SMILES	PLK1 PBD inh	PLK1 inh	E-sel TNF inh	FAK inh	F-actin modifier	Rev-RRE block
CCOC(=O)C1CCN(C(=O)CNC(=O)OC(C)(C)C)CC1	-1	-8	-51	2	20	2
COc1ccc(NC(=O)c2ccc(CNc3c(NC4CCCCC4)c(=O)c3=O)cc2)cc1OC	21	-5	72*	2	11	-2
COc1ccc(C2C=C(c3ccc(Cl)cc3)Nc3nc(NC(C)=O)nn32)cc1 (stereo unspecified)	13	-23	.	-2	7	78*
CCCN1CCc2[nH]c(=S)[nH]c(=O)c2C1	.	.	68*	.	.	.
CCOC(=O)/C(C#N)=C\C=C1C=CN(C)C=C1	-133	-33	-3	1	6	130*[fluorescence artefact?]
Cc1c(C(=O)NC(=S)Nc2ccc(N3CCOCC3)cc2)cccc1[N+](=O)[O-]	.	.	-23	.	.	.
O=C(NCc1ccc(F)cc1)c1cnn2ccccc12	-7	-8	.	-5	0	7
COc1ccc(CNCC(O)(c2ccc(F)cc2)c2ccc(F)cc2)cc1	.	.	10	.	.	.
CCSc1nnc(NC(=O)[C@@H](NC(=O)c2cc(OC)cc(OC)c2)C(C)C)s1	.	.	-30	.	.	.
Cn1c(SCc2ccccc2)nnc1-c1ccncc1	6	-3	.	5	20	12
N/C(Cc1cccs1)=N\OC(=O)COc1ccc(Br)cc1Cl	18	-8	6	0	37*	17
O=C1/C(=C/c2ccc(N3CCOCC3)o2)SC(=Nc2ccccc2)N1CCc1c[nH]c2ccccc12	-177	-20	-16	2	-3	136*[fluorescence artefact?]
COc1cccc(-c2cc3nc4c(c(N5CCC6(CC5)OCCO6)n3n2)CCC4)c1	.	.	13	.	.	.
CCOC(=O)C1=C(CSc2nc(-c3ccccc3)ccc2C#N)OC(N)=C(C#N)C1c1ccc(OC)cc1 (stereo unspecified)	-17	-5	.	-3	28	44*
Cc1cnc(N)c2c(=O)oc3ccccc3c12	-18	52*	.	16	.	5
O=C(CN(C(=O)CCC(=O)Nc1ccccn1)c1ccc2c(c1)OCO2)NCc1ccco1	6	-7	70*	1	25	1
CCCC(c1nnnn1C(C)(C)C)N1CCN(C(=O)c2ccco2)CC1 (stereo unspecified)	.	.	-16	.	.	.
CCN(CC)CCN(CC(=O)N(C1CCCCC1)C1CCCCC1)C(=O)c1ccco1	.	.	5	.	.	.
Cc1cccc(NC(=O)CSc2ncnc3nc[nH]c23)c1	21	55*	16	1	1	3
Cc1ccc(C(=O)NCCCn2ccnc2)cn1	-1	-2	15	1	30*	1
CC(=O)c1ccc(NC(=S)N2CC(C)CC(C)C2)cc1 (stereo unspecified)	.	.	77*	.	.	.
Cc1ccccc1OCCCC(=O)Nc1ccc(N2CCOCC2)cc1	.	.	76*	.	.	.
O=C(N/N=C/c1ccc([N+](=O)[O-])cc1)c1[nH]ncc1Br	.	.	-38	.	.	.
CC1=NN(c2ccc(C)cc2C)C(=O)C1C(c1cccc(O)c1)C1C(=O)N(c2ccc(C)cc2C)N=C1C (stereo unspecified)	.	.	15	.	.	.
O=C(c1ccc2c(c1)OCO2)[C@@H]1[C@@H]2C(=O)N(C3CCCCC3)C(=O)[C@@H]2C2c3ccccc3C=CN21 (stereo partly specified)	0	-12	-13	9	-7	8
SMILES	PLK1 PBD inh	PLK1 inh	E-sel TNF inh	FAK inh	F-actin modifier	Rev-RRE block
CCOC(=O)N1CCN(C(=O)C2CCN(S(=O)(=O)c3cc(C)ccc3OC)CC2)CC1	.	.	-16	.	.	.
CC(C)CNC(=O)CN(C)S(=O)(=O)c1ccc(F)cc1	.	.	14	.	.	.
COC(=O)C1=C(C)NC2=C(C(=O)CCC2)C1c1ccsc1 (stereo unspecified)	-10	-2	.	4	.	5
CCn1cc(/C=C(/C#N)S(=O)(=O)c2ccccc2)cn1	-4	-7	6	-2	-5	3
Cn1c(-c2c(N)n(CCc3ccccc3)c3nc4ccccc4nc23)nc2ccccc21	12	-19	-12	0	2	44*
COc1ccc(-c2[nH]ncc2/C=N\NS(=O)(=O)c2ccc(Cl)cc2)cc1	0	-8	-12	10	1	0
CCN(CC)C(=O)CSc1nnc(COc2cccc(C)c2)n1C	.	.	-25	.	.	.
Cn1c(=O)c2c(nc(NCCO)n2C)n(C)c1=O	20	-5	-16	-1	3	4
Cc1ccc(NC(=O)COC(=O)C2CSC3(C)CCC(=O)N23)cc1S(=O)(=O)N1CCOCC1 (stereo unspecified)	.	.	-8	.	.	.
NC(=O)C[n+]1cccc2ccccc21	0	-13	-40	2	20	37*
COc1ccc(C(=O)/C=C/Nc2ccc([N+](=O)[O-])cc2C)c(OC)c1	21	-10	100*	-1	3	20
CC(C)c1ccccc1NC(=O)COC(=O)/C=C/c1cccc([N+](=O)[O-])c1	.	.	7	.	.	.
CC1(C)Cc2c(sc3c2C2=NCCN2C=N3)CO1	11	57*	10	14	-7	13
Cc1nnc(N2C(=O)C(O)=C(C(=O)c3ccco3)C2c2ccc(F)cc2)s1 (stereo unspecified)	-12	-2	.	-3	-6	52*
O=C(O)c1ccc2c(c1)C(=O)N(N1C(=O)c3ccccc3C1=O)C2=O	.	.	-7	.	.	.
COc1ccc(CCNC(=O)/C(C#N)=C/c2cccc(OCc3ccccc3)c2)cc1OC	.	.	-11	.	.	.
CCCCOc1ccc(-c2nnn(C(C)(C)C(=O)OC)n2)cc1	-18	-9	4	4	10	6
CCOC(=O)N1CCN(C(=O)C2CCN(S(=O)(=O)c3cc(OC)ccc3OC)CC2)CC1	.	.	72*	.	.	.
c1cc2c(cc1CN1CCOCC1)OCO2	10	-6	20	1	-8	9
O=C(N/N=C/c1ccc(O)cc1)c1ccc(COc2cc(Cl)ccc2Cl)o1	7	-15	96*	4	-40	1
Cc1ccc(N(CC(=O)NCc2ccco2)C(=O)CCC(=O)Nc2ccccn2)cc1C	17	-8	5	-1	-13	0
COc1ccc(-n2nc3c(c2NC(=O)c2ccc(Br)cc2)CS(=O)C3)cc1 (stereo unspecified)	-20	-11	.	7	-14	3
COc1ccc(C2CC(c3cccs3)=Nc3ccccc3S2)cc1 (stereo unspecified)	-9	-14	10	-2	1	5
Cc1ccccc1NC(=S)NCc1cccs1	-2	-8	3	-1	-1	1
CCc1c(C)c(C#N)c2nc3ccccc3n2c1Cl	.	.	67*	.	.	.
Cc1cc(NCCN2CCCCC2)n2c(nc3ccccc32)c1C#N	-22	-15	100*	1	31	12
Cc1c(Cc2ccccc2)sc(NC(=O)c2ccco2)c1C(N)=O	-3	-8	-1	25*	-10	5
COc1ccc(Br)cc1CN(C)CC(=O)Nc1cc(Cl)ccc1Cl	.	.	89*	.	.	.
COc1ccc(-n2nnnc2S(=O)(=O)Cc2ccc(C(=O)O)cc2)cc1	-12	-5	18	-1	14	7
COc1ccc(-c2cc(C)nc(SCc3cccc(C(=O)O)c3)n2)cc1	.	.	69*	.	.	.
